Test results published in ChEMBL document CHEMBL1124476, “1-(2-aminoethyl)-6-aryl-4H- [1,2,4]triazolo[4,3-a][1,4]benzodiazepines with diuretic and natriuretic activity” (J Med Chem, 1989).

Legend:
Rattus norvegicus [1] = organism: Rattus norvegicus; experiment: […]; type: ADME, organism-based, Urine; set-up: dose 1 mg/kg, route oral; settings: in vivo, po, 1 mg/kg
How it was run: (§1)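 Dose-response test in male Sprague-Dawley rats of about 160 g, fasted 24 h, with water withheld 1½ h before and during the test. Each rat got a single gavage of 25 mL/kg 0.9% saline with 0.5% carboxymethylcellulose carrying the agent (0.3–100 mg/kg range). Rats were housed two per metabolism cage, and urine was collected for 5 h. Mean urine volume (mL) was compared with controls (P < 0.05).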

Rattus norvegicus [2] = experiment: Mean excretion of sodium in conscious rats at a dose of 10 mg/kg given orally; type: ADME, organism-based; set-up: dose 10 mg/kg, route oral; settings: in vivo, po
How it was run: (§2)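 Male Sprague-Dawley rats, about 160 g, fasted 24 h and water withheld 1 1/2 h beforehand; food and water withheld during the test. Dosing by gavage with 25 mL/kg 0.9% saline containing 0.5% (carboxymethyl)cellulose, agent dissolved or suspended. Three cages of two rats each per dose, held in metabolism cages. Urine collected over 5 h. Volume given in mL, Na+ in mequiv. Significance versus control at P < 0.05.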

[3] = Diuretic activity at 40 mg/kg (screening dose 88.2 umol/kg) in […] in a one stage experiment; T/C = urine vol of treated rats / urine vol of control rats; type: functional
How it was run: (§3)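 40 mg/kg given by gavage in 25 mL/kg 0.9% saline with 0.5% (carboxymethyl)cellulose. Four rats per agent, two per metabolism cage; 20 controls; 5 h urine. T/C = treated/control urine volume. Stage-1 T/C of 1.66 or more leads to stage 2; product T/C1·T/C2 of 3.34 or more counts as active.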

Rattus norvegicus [4] = organism: Rattus norvegicus; experiment: […]; type: ADME, organism-based, Urine; set-up: dose 0.3 mg/kg, route oral; settings: in vivo, po, 0.3 mg/kg; how it was run: as §1
Rattus norvegicus [5] = experiment: Mean excretion of chloride in conscious rats at a dose of 3.0 mg/kg given orally; type: ADME, organism-based; set-up: dose 3 mg/kg, route oral; settings: in vivo, po
How it was run: (§4)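 Secondary dose-response in male Sprague-Dawley rats (~160 g), fasted and hydrated as in the primary screen. Oral gavage at 0.3-100 mg/kg in 25 mL/kg saline/0.5% CMC, three cages of two rats per dose. Urine collected 5 h; Na, K, Cl, HCO3 measured. Values are mean excretion (mequiv), compared with controls at P < 0.05.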

Rattus norvegicus [6] = experiment: Mean excretion of potassium in conscious rats at a dose of 10 mg/kg given orally; type: ADME, organism-based; set-up: dose 10 mg/kg, route oral; settings: in vivo, po; how it was run: as §4
Rattus norvegicus [7] = experiment: Mean excretion of […] in conscious rats at a dose of 1.0 mg/kg given orally; type: ADME, organism-based; set-up: dose 1 mg/kg, route oral; settings: in vivo, po; how it was run: as §2
Rattus norvegicus [8] = experiment: Mean excretion of potassium in conscious rats at a dose of 0.3 mg/kg given orally; type: ADME, organism-based; set-up: dose 0.3 mg/kg, route oral; settings: in vivo, po; how it was run: as §4
Rattus norvegicus [9] = experiment: Mean excretion of potassium in conscious rats at a dose of 3.0 mg/kg given orally; type: ADME, organism-based; set-up: dose 3 mg/kg, route oral; settings: in vivo, po; how it was run: as §4
Rattus norvegicus [10] = experiment: Mean excretion of potassium in conscious rats at a dose of 1.0 mg/kg given orally; type: ADME, organism-based; set-up: dose 1 mg/kg, route oral; settings: in vivo, po; how it was run: as §4
Rattus norvegicus [11] = experiment: Mean excretion of Cl- in conscious rats at a dose of 0.3 mg/kg given orally; type: ADME, organism-based, Urine; set-up: dose 0.3 mg/kg, route oral; settings: in vivo, po; how it was run: as §1
[12] = Diuretic activity at 40 mg/kg (screening dose-88.2 uM/Kg) in […] in a two stage experiment; T/C1.2 = urine vol of treated rats / urine vol of control rats; type: functional; how it was run: as §3
Rattus norvegicus [13] = experiment: Mean excretion of sodium in conscious rats at a dose of 3.0 mg/kg given orally; type: ADME, organism-based; set-up: dose 3 mg/kg, route oral; settings: in vivo, po; how it was run: as §2
Rattus norvegicus [14] = experiment: Mean excretion of potassium in conscious rats at a dose of 100 mg/kg given orally; type: ADME, organism-based; set-up: dose 100 mg/kg, route oral; settings: in vivo, po; how it was run: as §4
Rattus norvegicus [15] = organism: Rattus norvegicus; experiment: […]; type: ADME, organism-based, Urine; set-up: dose 100 mg/kg, route oral; settings: in vivo, po, 100 mg/kg; how it was run: as §2
Rattus norvegicus [16] = experiment: Mean excretion of chloride in conscious rats at a dose of 1.0 mg/kg given orally; type: ADME, organism-based; set-up: dose 1 mg/kg, route oral; settings: in vivo, po; how it was run: as §4
Rattus norvegicus [17] = experiment: Mean excretion of sodium in conscious rats at a dose of 0.3 mg/kg given orally; type: ADME, organism-based; set-up: dose 0.3 mg/kg, route oral; settings: in vivo, po; how it was run: as §2
Rattus norvegicus [18] = experiment: Mean excretion of sodium in conscious rats at a dose of 30 mg/kg given orally; type: ADME, organism-based; set-up: dose 30 mg/kg, route oral; settings: in vivo, po; how it was run: as §2
Rattus norvegicus [19] = organism: Rattus norvegicus; experiment: […]; type: ADME, organism-based, Urine; set-up: dose 30 mg/kg, route oral; settings: in vivo, po, 30 mg/kg; how it was run: as §2
Rattus norvegicus [20] = experiment: Mean excretion of chloride in conscious rats at a dose of 10 mg/kg given orally; type: ADME, organism-based; set-up: dose 10 mg/kg, route oral; settings: in vivo, po; how it was run: as §4
Rattus norvegicus [21] = experiment: Mean excretion of chloride in conscious rats at a dose of 100 mg/kg given orally; type: ADME, organism-based; set-up: dose 100 mg/kg, route oral; settings: in vivo, po; how it was run: as §4
Rattus norvegicus [22] = organism: Rattus norvegicus; experiment: […]; type: ADME, organism-based, Urine; set-up: dose 3 mg/kg, route oral; settings: in vivo, po, 3 mg/kg; how it was run: as §2
Rattus norvegicus [23] = experiment: Mean excretion of sodium in conscious rats at a dose of 100 mg/kg given orally; type: ADME, organism-based; set-up: dose 100 mg/kg, route oral; settings: in vivo, po; how it was run: as §2
Rattus norvegicus [24] = experiment: Mean excretion of chloride in conscious rats at a dose of 30 mg/kg given orally; type: ADME, organism-based; set-up: dose 30 mg/kg, route oral; settings: in vivo, po; how it was run: as §4
Rattus norvegicus [25] = organism: Rattus norvegicus; experiment: […]; type: ADME, organism-based, Urine; set-up: dose 10 mg/kg, route oral; settings: in vivo, po, 10 mg/kg; how it was run: as §2
Rattus norvegicus [26] = experiment: Mean excretion of potassium in conscious rats at a dose of 30 mg/kg given orally; type: ADME, organism-based; set-up: dose 30 mg/kg, route oral; settings: in vivo, po; how it was run: as §4
[27] = Diuretic activity at 40 mg/kg (screening dose-61.6 umol/kg) in […] in a one stage experiment; T/C = urine vol of treated rats / urine vol of control rats; type: functional; how it was run: as §3
[28] = Diuretic activity at 40 mg/kg (screening dose-100.8 umol/kg) in […] in a one stage experiment; T/C = urine vol of treated rats / urine vol of control rats; type: functional; how it was run: as §3
[29] = Diuretic activity at 40 mg/kg (screening dose-82.2 umol/kg) in […] in a two stage experiment; T/C1.2 = urine vol of treated rats / urine vol of control rats; type: functional; how it was run: as §3
[30] = Diuretic activity at 40 mg/kg (screening dose-82.2 umol/kg) in […] in a one stage experiment; T/C = urine vol of treated rats / urine vol of control rats; type: functional; how it was run: as §3

Structure (SMILES)	Mean urine volume (Rattus norvegicus [1]) [mL]	Mean excretion of Na+ (Rattus norvegicus [2]) [m equiv]	Mean urine volume (Rattus norvegicus [4]) [mL]	Mean excretion of Cl- (Rattus norvegicus [5]) [m equiv]	Mean excretion of K+ (Rattus norvegicus [6]) [m equiv]	Mean excretion of Na+ (Rattus norvegicus [7]) [m equiv]	Mean excretion of K+ (Rattus norvegicus [8]) [m equiv]	Mean excretion of K+ (Rattus norvegicus [9]) [m equiv]	Mean excretion of K+ (Rattus norvegicus [10]) [m equiv]	Mean excretion of Cl- (Rattus norvegicus [11]) [m equiv]	Mean excretion of Na+ (Rattus norvegicus [13]) [m equiv]	Mean excretion of K+ (Rattus norvegicus [14]) [m equiv]	Mean urine volume (Rattus norvegicus [15]) [mL]	Mean excretion of Cl- (Rattus norvegicus [16]) [m equiv]	Mean excretion of Na+ (Rattus norvegicus [17]) [m equiv]	Mean excretion of Na+ (Rattus norvegicus [18]) [m equiv]	Mean urine volume (Rattus norvegicus [19]) [mL]	Mean excretion of Cl- (Rattus norvegicus [20]) [m equiv]	Mean excretion of Cl- (Rattus norvegicus [21]) [m equiv]	Mean urine volume (Rattus norvegicus [22]) [mL]	also measured
CSc1ccc2c(c1)C(c1ccccc1)=NCc1nnc(C(CN(C)C)c3ccccc3)n1-2 (centres undefined)	5.12	1.39	3.92	0.9	0.23	0.94	0.31	0.36	0.31	0.76	0.91	0.28	14.14	0.89	0.88	1.87	10.39	1.28	2.17	5.2	T/C 1 [3]: 2.29; T/C 1.2 [12]: 6.6; Mean excretion of Na+ (Rattus norvegicus [23]): 2.52 m equiv; Mean excretion of Cl- (Rattus norvegicus [24]): 1.69 m equiv; Mean urine volume (Rattus norvegicus [25]): 6.83 mL; Mean excretion of K+ (Rattus norvegicus [26]): 0.25 m equiv
Clc1ccc2c(c1)C(c1ccccc1)=NCc1nnc(C(CN3CCN(c4ccccc4)CC3)c3ccccc3)n1-2.O=C(O)C(=O)O (centres undefined)																					T/C 1 [27]: 0.95
C=C(c1ccccc1)c1nnc2n1-c1ccc(Cl)cc1C(c1ccccc1)=NC2																					T/C 1 [28]: 0.76
CN(C)CC(c1ccccc1)c1nnc2n1-c1ccc(Br)cc1C(c1ccccc1)=NC2 (centres undefined)	3.59	0.74	4.29	0.6	0.17	0.64	0.24	0.17	0.21	0.72	0.53	0.15	7.74	0.62	0.63	1.18	8.5	0.78	1.01	3.4	T/C 1.2 [29]: 4.73; T/C 1 [30]: 2.17; Mean excretion of Na+ (Rattus norvegicus [23]): 1.16 m equiv; Mean excretion of Cl- (Rattus norvegicus [24]): 1.16 m equiv; Mean urine volume (Rattus norvegicus [25]): 5.1 mL; Mean excretion of K+ (Rattus norvegicus [26]): 0.17 m equiv
